Source: article PMC9486128 (The Journal of Biological Chemistry, 2022)
Substitutions are numbered along the chain they refer to. Values joined by “and” are separate entries in the source; they are usually repeats but may differ in a detail not shown here. Equal entries are not always repeated.

Legend:
SmHDAC8 [1] = biological target: T1, SmHDAC8 (Schistosoma mansoni, UniProt A5H660); test: SmHDAC8 enzymatic activity inhibition; type: biochemical; conditions: for enhancement in potency toward SmHDAC8: NF2883 with respect to NF2453, NF2889 with respect to NF2452
T1 sequence (A5H660 1-440): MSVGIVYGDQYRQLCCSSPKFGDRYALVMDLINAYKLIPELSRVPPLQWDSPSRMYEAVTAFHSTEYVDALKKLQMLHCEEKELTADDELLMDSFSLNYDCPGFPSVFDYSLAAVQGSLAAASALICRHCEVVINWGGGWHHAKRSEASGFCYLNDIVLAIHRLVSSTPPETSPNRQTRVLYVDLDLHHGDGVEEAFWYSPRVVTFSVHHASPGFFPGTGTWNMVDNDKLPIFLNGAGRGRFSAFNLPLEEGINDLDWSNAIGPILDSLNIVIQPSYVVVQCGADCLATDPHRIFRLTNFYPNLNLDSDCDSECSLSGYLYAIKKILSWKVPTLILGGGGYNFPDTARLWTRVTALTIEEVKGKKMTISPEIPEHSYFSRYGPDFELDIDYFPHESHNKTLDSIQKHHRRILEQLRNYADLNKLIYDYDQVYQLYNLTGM

hHDAC8 [2] = biological target: T2, hHDAC8 (Homo sapiens, UniProt Q9BY41); test: hHDAC8 enzymatic activity inhibition; type: biochemical; conditions: for enhancement in potency toward hHDAC8: NF2883 with respect to NF2453, NF2889 with respect to NF2452
T2 sequence (Q9BY41 1-377): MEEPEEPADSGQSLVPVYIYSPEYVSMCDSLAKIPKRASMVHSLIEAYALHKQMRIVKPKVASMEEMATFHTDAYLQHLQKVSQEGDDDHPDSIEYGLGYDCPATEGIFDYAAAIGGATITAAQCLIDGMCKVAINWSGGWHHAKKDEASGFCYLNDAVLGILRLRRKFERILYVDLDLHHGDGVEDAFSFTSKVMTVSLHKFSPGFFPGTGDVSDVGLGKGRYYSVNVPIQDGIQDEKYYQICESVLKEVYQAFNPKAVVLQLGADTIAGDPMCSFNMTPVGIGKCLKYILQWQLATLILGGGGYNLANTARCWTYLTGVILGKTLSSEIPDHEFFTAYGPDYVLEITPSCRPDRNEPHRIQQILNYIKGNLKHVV

[3] = test system: S. mansoni larvae (schistosomula); test: ATP-based luminescence viability assay on schistosomula; type: cell-based, Schistosoma mansoni; conditions: 72 h incubation, normalized to DMSO and gambogic acid 10 μM
Summary of the method: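 Schistosomula of a Puerto Rican strain were made by mechanical transformation of cercariae and purified on a Percoll gradient. They were exposed at 150 per well in phenol-red-free DMEM to test compound in DMSO for 72 h at 37 °C, 5% CO2. CellTiterGlo luminescence was read after 30 min. Three independent experiments were run. LD50 came from a variable-slope log(inhibitor) versus normalized response fit.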

[4] = test system: S. mansoni adult worm pairs; test: Adult worm pairs viability assay; type: cell-based, Schistosoma mansoni; conditions: for reduction of adult worm pairs viability: day 7; for adult worm pairs viability: 24 h
Summary of the method: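 Five adult worm pairs per sample were held in complete DMEM. Test compound was added once at 10, 20 or 50 μM, with no medium addition or replacement, against a DMSO vehicle control. Worms were scored 0–3 daily under a stereomicroscope for 7 days. The sample score was the sum of worm scores divided by worm number, expressed as percent relative to DMSO. Three experiments were run.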

SmHDAC8 [5] = biological target: T1, SmHDAC8; test: Binding to SmHDAC8 by quenching of intrinsic fluorescence
Summary of the method: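 Recombinant His6-tagged SmHDAC8 was expressed in E. coli BL21(DE3) and used at 0.125 μM in 50 mM Tris pH 8.0, 150 mM KCl, 100 μM DTT. It was titrated with test compound from 1.6 nM to 125 μM, with 5 min stirred equilibration per addition at 25 °C. Intrinsic fluorescence quenching was read at 340 nm (excitation 280 nm), averaging 4–5 accumulations. Ki came from a quadratic 1:1 binding fit.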

SmHDAC8 WT = biological target: T3, SmHDAC8 WT (Schistosoma mansoni, UniProt A5H660); test: Steady-state enzyme kinetics of SmHDAC8 with fixed inhibitor concentration; type: biochemical; conditions: for type of inhibition of SmHDAC8: from steady-state kinetics and IC50 at different substrate concentrations
T3 sequence (A5H660 1-440): T1 sequence (A5H660 1-440)
Summary of the method: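 SmHDAC8 (0.425 μM) was preincubated 15 min at 25 °C with DMSO, 5 μM or 1 μM test compound. Timed aliquots were quenched with TSA/trypsin. Initial rates came from product versus time via standard curve and were fitted to Michaelis–Menten. Two to four independent experiments were run.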

hHDAC8 [6] = biological target: T2, hHDAC8; test: Steady-state enzyme kinetics of hHDAC8 with fixed inhibitor concentration; type: biochemical; conditions: for type of inhibition of hHDAC8: from steady-state kinetics
Summary of the method: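 Commercial recombinant human HDAC8 from the Fluor-de-Lys kit was run with varied Fluor-de-Lys acetylated peptide-AMC substrate. Reactions contained vehicle or a fixed test compound concentration. Steady-state parameters came from Michaelis–Menten nonlinear regression.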

WT SmHDAC8 = biological target: T4, WT SmHDAC8 (Schistosoma mansoni, UniProt A5H660); test: Fluorescence emission spectra of WT SmHDAC8 with inhibitors; type: binding; conditions: inhibitor 25 μM, excitation 280 and 298 nm
T4 sequence (A5H660 1-440): T1 sequence (A5H660 1-440)
Summary of the method: (§1)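 WT SmHDAC8 or the W198A mutant (made by site-directed mutagenesis and expressed in E. coli) was used at 0.125 μM in 10 mM Tris pH 8.0, 150 mM KCl, 5 mM DTT. Protein was preincubated 15 min at 25 °C with 25 μM test compound, with a DMSO reference and enzyme-free blanks. Emission spectra were recorded after 280 and 298 nm excitation, averaging 4–5 accumulations. Some runs included 2 mM Na/K-tartrate.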

SmHDAC8 W198A mutant = biological target: T5, SmHDAC8 W198A mutant (Schistosoma mansoni, UniProt A5H660, W198A); test: Fluorescence emission spectra of SmHDAC8 W198A mutant with inhibitors; type: binding; conditions: inhibitor 25 μM, excitation 280 and 298 nm
T5 sequence (A5H660 1-440 W198A): T1 sequence (A5H660 1-440) with W198A
Summary of the method: as §1

[7] = test system: acetylation of lysine residues within histone proteins of S. mansoni adult worm pairs; test: Histone K-acetylation Western blot on adult worm pairs; type: cell-based, Schistosoma mansoni
Summary of the method: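 Ten adult worm pairs were treated 24 or 72 h with test compound at concentrations taken from viability curves. Positive controls were TSA 1 μM and a reference HDAC inhibitor 20 μM; DMSO was the negative control. Lysis buffer contained 5 mM sodium butyrate. Histone-enriched fractions were run on 15% SDS-PAGE and blotted with anti-acetyl-lysine (1:4000) and anti-α-tubulin (1:5000), with Ponceau calibration. Acetyl-lysine densitometry was normalized to tubulin, then to DMSO.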

SMILES | enhancement in potency toward SmHDAC8 (SmHDAC8 [1]) | IC50 (hHDAC8 [2]) [nM] | enhancement in potency toward hHDAC8 (hHDAC8 [2]) | LD50 on schistosomula [3] | reduction of adult worm pairs viability ([4]; 10 μM) | reduction of adult worm pairs viability ([4]; 20 μM) | adult worm pairs viability ([4]; 50 μM) | Ki (SmHDAC8 [5]) [nM] | type of inhibition of SmHDAC8 (SmHDAC8 WT) | type of inhibition of hHDAC8 (hHDAC8 [6]) | fluorescence signal of WT SmHDAC8 with respect to control (WT SmHDAC8) | fluorescence signal of SmHDAC8 W198A mutant with respect to control (SmHDAC8 W198A mutant) | other results
CN1CCC2(CC1)c1ccccc1N(Cc1ccc(C(=O)NO)s1)C2c1ccc(Cl)cc1 (stereo not drawn) [NF2883, 5-((2-(4-chlorophenyl)-1′-methylspiro[indoline-3,4′-piperidin]-1-yl)methyl)-N-hydroxythiophene-2-carboxamide] | about 20 fold | 160 ± 20 | about 20 fold | 26.2 ± 1.1 µM | 50% | almost complete death | immediate loss of viability | 130 ± 50 | – | – | – | – | –
O=C(NO)c1ccc(Cn2c3c(c4cc(Br)ccc42)SC(c2ccccc2)C3)s1 (stereo not drawn) [NF2886, 5-((7-Bromo-2-phenyl-2,3-dihydro-4H-thieno[3,2-b]indol-4-yl)methyl)-N-hydroxythiophene-2-carboxamide] | – | 3140 ± 570 | – | ~60 µM and 59.9 ± 4.9 µM | ineffective | ~50% | – | 9700 ± 7200 | competitive inhibitor | competitive | quenched | quenching | increase of IC50 with 150 μM substrate versus 50 μM (SmHDAC8 [1]; SmHDAC8): ~2 fold; reduction of adult worm pairs viability ([4]; 50 μM): ~50%; kcat (SmHDAC8 WT; SmHDAC8 with 5 μM NF2886): 0.017 ± 0.003 s⁻¹; increment of KM versus vehicle (SmHDAC8 WT; SmHDAC8 with 5 μM inhibitor): > 3 fold; kcat (hHDAC8 [6]; hHDAC8 with 5 μM NF2886): 0.012 ± 0.004 s⁻¹
CN1CCC2(CC1)c1ccccc1N(Cc1ccc(C(=O)NO)s1)C2c1cccc(Cl)c1 (stereo not drawn) [NF2889, 5-((2-(3-Chlorophenyl)-1′-methylspiro[indoline-3,4′-piperidin]-1-yl)methyl)-N-hydroxythiophene-2-carboxamide] | 6 fold | 1320 ± 70 | 2 fold | 26.2 ± 1.6 µM | 50% | almost complete death | immediate loss of viability | 600 ± 200 | mixed-type inhibition | competitive | quenched | no quenching | increase of lysine acetylation signal versus DMSO ([7]; 5 μM for 72 h): 11 fold; increase of lysine acetylation signal versus DMSO ([7]; 10 μM for 24 h): 6.5 fold; kcat (SmHDAC8 WT; SmHDAC8 with 1 μM NF2889): 0.007 ± 0.003 s⁻¹; kcat (hHDAC8 [6]; hHDAC8 with 2 μM NF2889): 0.011 ± 0.005 s⁻¹
CC(/C=C/C(=O)NO)=C\[C@@H](C)C(=O)c1ccc(N(C)C)cc1 [TSA, Trichostatin A, reference compound] | – | – | – | – | – | – | – | – | – | – | – | – | increase of K-acetylation to tubulin ratio versus control ([7]; 1 μM, positive control): About 10 fold
